CASP6 VEID inh: caspase-6 (human) enzyme inhibition; inhibition, % at 12.5 µM; 0.53% of 350,000 active; purified caspase-6, Z-VEID-R110 cleavage fluorescence; P55212;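 active = mean inhibition across replicates at least about 35%, with every replicate also reaching that limit, limit read from the data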;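 note: 0% = median of neutral control wells and 100% = no fluorescence left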
TDP2 absorb: TDP2 (human) inhibition, absorbance primary screen | O95551 | recombinant TDP2, T5PNP hydrolysis, p-nitrophenol absorbance 415 nm | inhibition, % at 12.8 µM | 0.34% of 370,000 active;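 active = inhibition above the mean of all tested compounds plus 3 SD, set per campaign, cut at about 25% in these data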;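 note: 0% = DMSO with enzyme and 100% = buffer with substrate but no TDP2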
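Evaluation: % inhibition relative to enzyme-containing and enzyme-free wells. Material: recombinant human TDP2. Benchmarks: enzyme-free and DMSO wells. Timing: enzyme reaction with compound for 2 h at 37 °C. Compound dosing: 12.8 µM only. Measured by: p-Nitrophenol epi absorbance. Reagent: T5PNP substrate at 5 mM, a TopII-DNA adduct mimic. Replication: single well per compound.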
NSD2 HMT inh: blocks human histone methyltransferase NSD2; AID 743445; 0.54% of 310,000 active; inhibition, % at 12.5 µM; O96028; NSD2 peptide methylation, AlphaScreen, 120 min; in the data active = inhibition above about 50%
Target sequence (O96028 whole entry, looked up): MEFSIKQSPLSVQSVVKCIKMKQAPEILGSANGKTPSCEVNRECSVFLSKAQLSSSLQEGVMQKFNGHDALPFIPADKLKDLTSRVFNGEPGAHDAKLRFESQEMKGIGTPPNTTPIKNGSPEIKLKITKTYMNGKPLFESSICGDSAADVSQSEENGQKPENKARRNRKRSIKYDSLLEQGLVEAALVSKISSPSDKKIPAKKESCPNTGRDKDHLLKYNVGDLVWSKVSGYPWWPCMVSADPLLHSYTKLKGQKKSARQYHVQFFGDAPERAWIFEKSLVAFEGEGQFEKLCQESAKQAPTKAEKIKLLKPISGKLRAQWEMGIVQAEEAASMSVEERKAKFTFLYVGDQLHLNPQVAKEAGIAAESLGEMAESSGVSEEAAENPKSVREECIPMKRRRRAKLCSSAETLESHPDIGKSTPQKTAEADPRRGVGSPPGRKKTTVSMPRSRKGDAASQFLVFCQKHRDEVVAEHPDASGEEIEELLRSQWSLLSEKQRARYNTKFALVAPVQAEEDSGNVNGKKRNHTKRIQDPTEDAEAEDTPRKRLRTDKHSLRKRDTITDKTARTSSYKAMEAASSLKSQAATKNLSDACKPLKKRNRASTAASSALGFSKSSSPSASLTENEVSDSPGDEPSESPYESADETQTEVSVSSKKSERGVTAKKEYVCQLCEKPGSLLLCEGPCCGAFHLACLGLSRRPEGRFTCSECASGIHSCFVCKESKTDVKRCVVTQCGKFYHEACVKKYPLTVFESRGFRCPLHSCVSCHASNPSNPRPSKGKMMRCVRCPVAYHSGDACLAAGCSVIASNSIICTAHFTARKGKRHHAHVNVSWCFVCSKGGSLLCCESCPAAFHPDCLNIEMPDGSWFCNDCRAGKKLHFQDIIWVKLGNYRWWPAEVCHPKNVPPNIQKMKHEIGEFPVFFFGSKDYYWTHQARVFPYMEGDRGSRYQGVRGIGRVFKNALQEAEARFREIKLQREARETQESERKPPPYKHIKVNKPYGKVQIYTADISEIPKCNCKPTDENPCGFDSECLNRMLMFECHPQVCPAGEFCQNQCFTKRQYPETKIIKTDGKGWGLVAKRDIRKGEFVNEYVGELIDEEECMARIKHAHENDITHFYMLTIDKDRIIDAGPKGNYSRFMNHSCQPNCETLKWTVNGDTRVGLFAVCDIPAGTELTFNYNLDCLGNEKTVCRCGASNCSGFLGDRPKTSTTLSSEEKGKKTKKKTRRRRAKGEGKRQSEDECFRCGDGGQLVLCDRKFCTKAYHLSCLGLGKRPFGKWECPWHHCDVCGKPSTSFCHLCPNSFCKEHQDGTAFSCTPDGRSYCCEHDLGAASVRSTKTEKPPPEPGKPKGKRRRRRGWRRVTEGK
UHRF1 binding: human UHRF1 methylated DNA binding inhibitors. Q96T88. AID 687016. UHRF1 binding to methylated oligo, TR-FRET. 0.75% of 370,000 active. inhibition, % at 4.4 µM; in the data active = inhibition above about 21%;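 note: UHRF1 SRA domain binding a hemimethylated CpG hairpin DNA probe; 0% = median of test compound wells and 100% = reference inhibitor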
LEDGF integ inh: blocks HIV-1 LEDGF/p75-dependent DNA integration. TR-FRET IN-LEDGF/p75 DNA integration, Eu/Cy5. inhibition, % at 3.7 µM. 0.64% of 370,000 active. AID 743269;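 active = inhibition above the screen-wide mean plus 3 SD, cut at about 13% in these data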;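 note: signal is the Cy5 over europium emission ratio at 671 and 618 nm; 0% = plate median of compound wells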
MBD2 inh: MBD2-methylated oligo binding inhibition; Q9UBB5; TR-FRET, MBD2 binding to methylated oligonucleotide; inhibition, % at 4.4 µM; 0.31% of 370,000 active; AID 686964; in the data active = inhibition above about 13%
IN multimer up: HIV-1 integrase multimerization activation, counter-screen. shares compounds with LEDGF integ inh. TR-FRET HIV-1 integrase multimerization, biochemical. activation, % at 7.7 µM. 17% of 2,000 active. AID 1053131; in the data active = activation above about 8.9%
TRFRET interf: counter-screen for LEDGF/p75 integration inhibitors: TR-FRET optical interference | shares compounds with LEDGF integ inh | TR-FRET optical interference counterscreen, HIV-1 IN multimerization | inhibition, % at 7.7 µM | 2,000 tested, under 10 active | AID 1053135;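 active = inhibition above the mean over all tested compounds plus 3 SD, which no compound reached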;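 note: 0% = integrase with antibodies and DMSO and 100% = antibodies without integrase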
LEDGF integ conf: confirmation of HIV-1 LEDGF/p75-dependent integration inhibitors; 36% of 2,000 active; TR-FRET LEDGF/p75-dependent HIV-1 integration, biochemical; AID 1053136; shares compounds with LEDGF integ inh; inhibition, % at 3.7 µM; in the data active = inhibition above about 14%
Alpha artifact: AlphaScreen assay artifact in NSD2 counter-screen; shares compounds with NSD2 HMT inh; AlphaScreen artifact counterscreen, preloaded methylated H4 peptide; AC35, µM (titrated, usually from 10 µM), inactives show top-dose activity change, negative = signal loss; 9.4% of 1,500 active; AID 1053174; call rule not given here
The depositor's hits bear a star; nt = not tested or not shown; + = active, no number. An excerpt weighted towards active compounds, which were near 1.8% of everything screened.

SMILES | CASP6 VEID inh | TDP2 absorb | NSD2 HMT inh | UHRF1 binding | LEDGF integ inh | MBD2 inh | IN multimer up | TRFRET interf | LEDGF integ conf | Alpha artifact
Oc1ccc(/C=N/N2CCOCC2)c(O)c1O | 7 | 0 | 87* | 7 | 52* | -3 | 9 | -43 | 18* | -2%
Cn1nc(C(F)(F)F)cc1-c1ccc(/C=C(\C#N)C(=O)c2ccccc2)s1 | -1 | 10 | 1 | -2 | 4 | -5 | nt | nt | nt | nt
CNCc1ccccc1Sc1ccc(O)c(O)c1 | 7 | -1 | 64* | 17 | 14* | 12 | 3 | -13 | 10 | -8%
CN(C)C(=O)c1ccc(-c2ccc([C@@H]3[C@H](CO)N4CCCCN(Cc5ccncc5)C[C@@H]34)cc2)cc1 | 1 | nt | nt | nt | nt | nt | nt | nt | nt | nt
Cc1cc(/C=C\c2nc(O)c([N+](=O)[O-])c(=O)[nH]2)c(C)n1-c1ccccc1 | 61* | 7 | 62* | 15 | 29* | 3 | 3 | -14 | 7 | -8%
C[C@@H]1CN([C@H](C)CO)C(=O)c2cc(-c3cccnc3)cnc2O[C@@H]1CN(C)C(=O)NC1CCCC1 | -1 | nt | nt | nt | nt | nt | nt | nt | nt | nt
CCOC(=O)c1ccc(CC(=O)c2ccc(O)c(O)c2O)o1 | 16 | -6 | 91* | 24* | 74* | 4 | 5 | -25 | 58* | -8%
CCCCn1c(=O)[nH]c2nc3cc(N)ccc3nc2c1=O | -1 | -10 | 110* | -109 | 17* | -40 | 4 | -20 | 9 | 1%
CCOC(=O)CCCCC(=O)c1[nH]c(=O)[nH]c1CSc1nc(C)cc(=O)[nH]1 | -3 | -11 | 106* | 0 | 35* | 5 | 4 | -16 | 49* | -9%
O=C(C[C@H]1C=C[C@H](NC(=O)Cc2cccnc2)[C@H](CO)O1)Nc1ccc(-c2ccccc2)cc1 | 1 | nt | nt | nt | nt | nt | nt | nt | nt | nt
NNC(=O)c1cc(O)c(O)c(O)c1 | 77* | -1 | + | 29* | 61* | 10 | 39* | -197 | 63* | -11%
COc1ccc(NC(=O)N(C)C[C@H]2OCCCC[C@@H](C)Oc3ccc(NS(C)(=O)=O)cc3C(=O)N([C@@H](C)CO)C[C@H]2C)cc1 | 1 | nt | nt | nt | nt | nt | nt | nt | nt | nt
C[C@H]1ON(c2ccccc2)[C@@H](c2ccccc2)[C@@H]1C(=O)N1C(=O)OC[C@@H]1c1ccccc1 | -1 | nt | nt | nt | nt | nt | nt | nt | nt | nt
N#Cc1nc(-c2ccc(F)cc2)oc1NCc1ccco1 | 2 | 1 | -1 | 1 | 7 | 3 | nt | nt | nt | nt
COc1ccc(S(=O)(=O)N(C)C[C@H]2Oc3c(NS(=O)(=O)c4cccs4)cccc3C(=O)N([C@@H](C)CO)C[C@H]2C)cc1 | 3 | nt | nt | nt | nt | nt | nt | nt | nt | nt
O=C1c2cccc(Sc3ccccc3)c2C(=O)c2c(Sc3ccccc3)cccc21 | 10 | 12 | 76* | 24* | 14* | 10 | 3 | -11 | -7 | -17%
COc1ccc2c(c1)C(=O)[C@H](O)[C@@H](c1ccc(OC)c(Br)c1)O2 | 0 | -6 | nt | -4 | 1 | 3 | nt | nt | nt | nt
O=C(c1coc(=O)c(Br)c1)N1CCCc2ccccc21 | nt | 1 | 52* | 14 | 19* | 6 | -1 | 4 | 17* | -4%
CCOC(=O)Cc1csc(NC(=O)c2c(-c3ccccc3)noc2C)n1 | -5 | 6 | -4 | 0 | -3 | -1 | nt | nt | nt | nt
Cc1ccc(S(=O)(=O)/N=C2/NC(=O)/C(=C/c3ccc(Br)o3)S2)cc1 | nt | 1 | 70* | 81* | 38* | 25* | 1 | -5 | 11 | -2%
O=C(C[C@H]1CC[C@@H](NC(=O)c2cnccn2)[C@H](CO)O1)NCc1ccccc1F | 1 | nt | nt | nt | nt | nt | nt | nt | nt | nt
N#Cc1cccc(-c2ccc3c(c2)[C@@H]2[C@@H](CCN2C(=O)c2ccncc2)[C@@H](CO)N3)c1 | 3 | nt | nt | nt | nt | nt | nt | nt | nt | nt
Cc1noc(C)c1S(=O)(=O)Nc1ccc2c(c1)C(=O)N([C@H](C)CO)C[C@@H](C)[C@H](CN(C)Cc1ccccc1)OCCCC[C@H](C)O2 | 3 | nt | nt | nt | nt | nt | nt | nt | nt | nt
C[C@@H]1CCCCO[C@@H](CN(C)Cc2ccccc2)[C@@H](C)CN([C@@H](C)CO)C(=O)c2cc(NC(=O)Nc3ccccc3)ccc2O1 | 3 | nt | nt | nt | nt | nt | nt | nt | nt | nt
CN(C)Cc1cc(O)c(CN(C)C)cc1O | 2 | 14 | 86* | 15 | 24* | -1 | 5 | -17 | 30* | 1%
SMILES | CASP6 VEID inh | TDP2 absorb | NSD2 HMT inh | UHRF1 binding | LEDGF integ inh | MBD2 inh | IN multimer up | TRFRET interf | LEDGF integ conf | Alpha artifact
COc1ccc2c3c(n(C)c2c1)[C@@H](CO)N(CC1CC1)CC31CN(S(=O)(=O)c2cccs2)C1 | 3 | nt | nt | nt | nt | nt | nt | nt | nt | nt
CCCC#Cc1ccc([C@H]2[C@@H](CO)N(C(=O)C3CCCC3)[C@H]2C#N)cc1 | -7 | nt | nt | nt | nt | nt | nt | nt | nt | nt
COCC(=O)N1CC(=O)N2[C@H](CO)[C@@H](c3ccc(-c4cccnc4)cc3)[C@@H]2C1 | 1 | nt | nt | nt | nt | nt | nt | nt | nt | nt
C/C(C=Nn1c(-c2ccc(F)cc2)n[nH]c1=S)=C/c1ccco1 | nt | -5 | 61* | -2 | 15* | -2 | 0 | 1 | 9 | -4%
O=C(NCCCN1CCCC1=O)Nc1ccc(Cl)cc1Cl | 1 | -6 | 50* | -1 | 3 | 4 | nt | nt | nt | 0%
CCOc1ccc(-c2nnc(SCc3nc4ccccc4[nH]3)n2N)cc1 | nt | 4 | 72* | -4 | -2 | 3 | nt | nt | nt | -4%
O=C(N/N=C/c1ccoc1)c1ccccc1 | 23 | -1 | 1 | 4 | 2 | 2 | nt | nt | nt | nt
CC(=O)c1ccc(NC(=O)CC2Nc3cccc4cccc(c34)NC2=O)cc1 (stereo not drawn) | 9 | -1 | 78* | -5 | 0 | -2 | nt | nt | nt | -5%
Cc1noc(C)c1S(=O)(=O)Nc1ccc2c(c1)CC(=O)N([C@H](C)CO)C[C@H](C)[C@H](CN(C)S(=O)(=O)c1ccccc1)O2 | 4 | nt | nt | nt | nt | nt | nt | nt | nt | nt
CCn1c(SCC(=O)c2ccc(O)c(O)c2)nnc1-c1ccccc1OC | nt | -3 | 88* | 7 | 10 | 9 | nt | nt | nt | -19%
COc1ccccc1NC1C=CS(=O)(=O)C1 (stereo not drawn) | nt | 13 | 97* | 1 | -4 | 5 | nt | nt | nt | -5%
CNC(=O)c1ccc(CN(C)CC(=O)Nc2ccccc2C(=O)NC2CC2)cc1 | -1 | 5 | 0 | 2 | 75* | -1 | -1 | 4 | -2 | nt
COc1ccc(NC(=O)N(C)C[C@@H]2Oc3c(NS(=O)(=O)c4cccs4)cccc3C(=O)N([C@H](C)CO)C[C@@H]2C)cc1 | 4 | nt | nt | nt | nt | nt | nt | nt | nt | nt

Screening results deposited in PubChem by several laboratories.
